Source: ChEMBL document CHEMBL4610035, “Synthesis and biological evaluation of novel 3-benzylcoumarin-imidazolium salts” (Bioorg Med Chem Lett, 2020)

Legend:
[1] = test system: SMMC-7721; assay: Induction of cell cycle arrest in human SMMC7721 cells assessed as accumulation at sub-G1 phase at 2 uM after 24 hrs by propidium iodide staining based flow cytometric analysis (reference value: 3.173 +/- 0.26%); format: functional
[2] = test system: SMMC-7721; assay: Induction of apoptosis in human SMMC7721 cells assessed as late apoptotic cells at 2 uM after 48 hrs by Annexin-V/PI-staining based flow cytometry (reference value: 0.649%); format: functional
[3] = test system: SMMC-7721; assay: Induction of cell cycle arrest in human SMMC7721 cells assessed as accumulation at G2/M phase at 2 uM after 24 hrs by propidium iodide staining based flow cytometric analysis (reference value: 6.70 +/- 0.63%); format: functional
[4] = test system: SMMC-7721; assay: Induction of apoptosis in human SMMC7721 cells assessed as viable cells at 4 uM after 48 hrs by Annexin-V/PI-staining based flow cytometry (reference value: 96.9%); format: functional; settings: SMMC-7721, 48 h, read-out: Activity
[5] = test system: SMMC-7721; assay: Induction of cell cycle arrest in human SMMC7721 cells assessed as accumulation at G0/G1 phase at 8 uM after 24 hrs by propidium iodide staining based flow cytometric analysis (reference value: 63.71 +/- 0.31%); format: functional
[6] = test system: SMMC-7721; assay: Induction of cell cycle arrest in human SMMC7721 cells assessed as accumulation at sub-G1 phase at 4 uM after 24 hrs by propidium iodide staining based flow cytometric analysis (reference value: 3.173 +/- 0.26%); format: functional
[7] = test system: A549; assay: Antiproliferative activity against human A549 cells assessed as growth inhibition incubated up to 4 days by MTS assay; format: functional, cell-based; settings: A549, 96 h
Method in brief: (§1)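 Five human tumour cell lines were assayed by MTS. IC50 is the compound concentration that cuts optical density of treated cells by 50% relative to untreated cells. Mean of three independent determinations.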

[8] = test system: HL-60; assay: Antiproliferative activity against human HL60 cells assessed as growth inhibition incubated up to 4 days by MTS assay; format: functional, cell-based; settings: HL-60, 96 h; method in brief: as §1
[9] = test system: SMMC-7721; assay: Induction of apoptosis in human SMMC7721 cells assessed as necrotic cells at 8 uM after 48 hrs by Annexin-V/PI-staining based flow cytometry (reference value: 1.24%); format: functional
[10] = test system: SMMC-7721; assay: Induction of cell cycle arrest in human SMMC7721 cells assessed as accumulation at G0/G1 phase at 2 uM after 24 hrs by propidium iodide staining based flow cytometric analysis (reference value: 63.71 +/- 0.31%); format: functional
[11] = test system: SMMC-7721; assay: Induction of apoptosis in human SMMC7721 cells assessed as viable cells at 2 uM after 48 hrs by Annexin-V/PI-staining based flow cytometry (reference value: 96.9%); format: functional; settings: SMMC-7721, 48 h, read-out: Activity
[12] = test system: SMMC-7721; assay: Induction of cell cycle arrest in human SMMC7721 cells assessed as accumulation at S phase at 8 uM after 24 hrs by propidium iodide staining based flow cytometric analysis (reference value: 23.26 +/- 0.57%); format: functional
[13] = test system: SMMC-7721; assay: Induction of apoptosis in human SMMC7721 cells assessed as late apoptotic cells at 4 uM after 48 hrs by Annexin-V/PI-staining based flow cytometry (reference value: 0.649%); format: functional
[14] = test system: SMMC-7721; assay: Induction of apoptosis in human SMMC7721 cells assessed as necrotic cells at 2 uM after 48 hrs by Annexin-V/PI-staining based flow cytometry (reference value: 1.24%); format: functional
[15] = test system: SW480; assay: Antiproliferative activity against human SW480 cells assessed as growth inhibition incubated up to 4 days by MTS assay; format: functional, cell-based; settings: SW480, 96 h; method in brief: as §1
[16] = test system: SMMC-7721; assay: Induction of cell cycle arrest in human SMMC7721 cells assessed as accumulation at S phase at 2 uM after 24 hrs by propidium iodide staining based flow cytometric analysis (reference value: 23.26 +/- 0.57%); format: functional
[17] = test system: SMMC-7721; assay: Induction of apoptosis in human SMMC7721 cells assessed as early apoptotic cells at 4 uM after 48 hrs by Annexin-V/PI-staining based flow cytometry (reference value: 1.25%); format: functional
[18] = test system: SMMC-7721; assay: Induction of cell cycle arrest in human SMMC7721 cells assessed as accumulation at S phase at 4 uM after 24 hrs by propidium iodide staining based flow cytometric analysis (reference value: 23.26 +/- 0.57%); format: functional
[19] = test system: SMMC-7721; assay: Induction of apoptosis in human SMMC7721 cells assessed as viable cells at 8 uM after 48 hrs by Annexin-V/PI-staining based flow cytometry (reference value: 96.9%); format: functional; settings: SMMC-7721, 48 h, read-out: Activity
[20] = test system: MCF7; assay: Antiproliferative activity against human MCF7 cells assessed as growth inhibition incubated up to 4 days by MTS assay; format: functional, cell-based; settings: MCF7, 96 h; method in brief: as §1
[21] = test system: SMMC-7721; assay: Antiproliferative activity against human SMMC7721 cells assessed as growth inhibition incubated up to 4 days by MTS assay; format: functional, cell-based; settings: SMMC-7721, 96 h; method in brief: as §1
[22] = test system: SMMC-7721; assay: Induction of cell cycle arrest in human SMMC7721 cells assessed as accumulation at G2/M phase at 8 uM after 24 hrs by propidium iodide staining based flow cytometric analysis (reference value: 6.70 +/- 0.63%); format: functional
[23] = test system: SMMC-7721; assay: Induction of cell cycle arrest in human SMMC7721 cells assessed as accumulation at sub-G1 phase at 8 uM after 24 hrs by propidium iodide staining based flow cytometric analysis (reference value: 3.173 +/- 0.26%); format: functional
[24] = test system: SMMC-7721; assay: Induction of apoptosis in human SMMC7721 cells assessed as early apoptotic cells at 8 uM after 48 hrs by Annexin-V/PI-staining based flow cytometry (reference value: 1.25%); format: functional
[25] = test system: SMMC-7721; assay: Induction of apoptosis in human SMMC7721 cells assessed as early apoptotic cells at 2 uM after 48 hrs by Annexin-V/PI-staining based flow cytometry (reference value: 1.25%); format: functional
[26] = test system: SMMC-7721; assay: Induction of apoptosis in human SMMC7721 cells assessed as necrotic cells at 4 uM after 48 hrs by Annexin-V/PI-staining based flow cytometry (reference value: 1.24%); format: functional
[27] = test system: SMMC-7721; assay: Induction of apoptosis in human SMMC7721 cells assessed as late apoptotic cells at 8 uM after 48 hrs by Annexin-V/PI-staining based flow cytometry (reference value: 0.649%); format: functional
[28] = test system: SMMC-7721; assay: Induction of cell cycle arrest in human SMMC7721 cells assessed as accumulation at G0/G1 phase at 4 uM after 24 hrs by propidium iodide staining based flow cytometric analysis (reference value: 63.71 +/- 0.31%); format: functional
[29] = test system: SMMC-7721; assay: Induction of cell cycle arrest in human SMMC7721 cells assessed as accumulation at G2/M phase at 4 uM after 24 hrs by propidium iodide staining based flow cytometric analysis (reference value: 6.70 +/- 0.63%); format: functional

Cc1cc2c(cc1C)[n+](CC(=O)c1ccc3ccccc3c1)cn2C(c1ccccc1)c1cc2ccccc2oc1=O.[Br-] (centres undefined)
Activity [1]: 3.25% | Activity [2]: 0.698% | Activity [3]: 6.92% | viability at 4 µM [4]: 93.2% | Activity [5]: 70.88% | Activity [6]: 5.16% | IC50 [7]: 4.51 µM | IC50 [8]: 2.07 µM | Activity [9]: 2.27% | Activity [10]: 65.02% | viability at 2 µM [11]: 96.4% | Activity [12]: 16.42% | Activity [13]: 1.39% | Activity [14]: 1.58% | IC50 [15]: 2.32 µM | Activity [16]: 21.82% | Activity [17]: 4.82% | Activity [18]: 22.47% | viability at 8 µM [19]: 60.9% | IC50 [20]: 2.04 µM | IC50 [21]: 3.77 µM | Activity [22]: 9.68% | Activity [23]: 2.54% | Activity [24]: 25.6% | Activity [25]: 1.3% | Activity [26]: 0.541% | Activity [27]: 11.2% | Activity [28]: 67.69% | Activity [29]: 7.59%
